Measured values as given in ChEMBL document CHEMBL4364301 (Eur J Med Chem, 2019).

How the values were obtained:
Type in all cases: functional
CWR22R = experiment: Antiproliferative activity against human 22Rv1 cells assessed as reduction in cell growth incubated for 96 hrs by propidium iodide based 2D monolayer assay
Outline: (§1)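 After 24 h recovery, compound in medium or medium alone (control wells) was added at 10 half-log concentrations from 0.0032 to 100 µM, in triplicate, with at most 0.3% DMSO. After 96 h, wells were PBS-washed, stained with 7 µg/ml PI and 0.1% Triton X-100, and fluorescence read at 530/620 nm. IC50 came from a 4-parameter fit, geometric mean.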

LNCaP = experiment: Antiproliferative activity against human LNCAP cells assessed as reduction in cell growth incubated for 96 hrs by propidium iodide based 2D monolayer assay; outline: as §1
VCaP = experiment: Antiproliferative activity against human VCaP cells assessed as reduction in cell growth incubated for 96 hrs by propidium iodide based 2D monolayer assay
Outline: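 VCaP cells in RPMI 1640 with 10% FCS at 37 °C, 5% CO2, seeded 4,000–20,000 cells/well and left 24 h before dosing. Compounds from DMSO stocks were diluted in half-log steps in medium, 10 concentrations 0.0032–100 μM, triplicate wells, max 0.3% DMSO. After 96 h, cells were washed, stained with 7 μg/ml propidium iodide plus 0.1% Triton X-100 for 1–2 h at room temperature, and fluorescence read at ex 530/em 620 nm.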

DU-145 = experiment: Antiproliferative activity against human DU145 cells assessed as reduction in cell growth incubated for 96 hrs by propidium iodide based 2D monolayer assay; outline: as §1

Measured: Activity

CC(O)(CS(=O)(=O)c1ccc(F)cc1)C(=O)Nc1ccc(C#N)c(C(F)(F)F)c1 (racemic) [BICALUTAMIDE]
active: CWR22R Dose-dependent effect | LNCaP Dose-dependent effect | VCaP Dose-dependent effect | DU-145 Dose-dependent effect
